As usually defined, the IC50 is the point on the concentration scale where inhibition reaches its midpoint.

The text below walks through data of ChEMBL document CHEMBL3779798, “Novel seleno- and thio-urea derivatives with potent in vitro activities against several cancer cell lines” (Eur J Med Chem, 2016).

The structures appear in SMILES notation.

Holding throughout (type): functional, cell-based
Assay [1] in a line: Anticancer activity against human HCT116 cells assessed as inhibition of cell growth after 72 hrs by MTT assay. To be noted: HCT-116, 72 h. Put shortly: (§1)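 MTT assay at 3,000 cells/well. Cells treated with DMSO or seven concentrations from 0.5 to 50 µM for 24, 48 or 72 h. MTT added 3 h before the end point; formazan dissolved in DMSO and read at 570 and 630 nm. IC50 is the concentration giving 50% growth inhibition. Media: PANC-1, BxPC3 and 1205Lu in DMEM; DU145 and A549 in RPMI 1640; HT29, HCT116 and RKO in McCoy's 5A, all with 10% FBS and pen/strep, at 37 °C and 5% CO2.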
A general note: Tetrazolium assays rely on reduction of a dye to a coloured formazan, in cell work by metabolically active cells.

The nature of assay [2]: Anticancer activity against human 1205 Lu cells assessed as inhibition of cell growth after 24 hrs by MTT assay. Put shortly:
as §1

Assay [3] relates to A549. Description: Anticancer activity against human A549 cells assessed as inhibition of cell growth after 72 hrs by MTT assay. The note with it: A549, 72 h. The gist of the method: as §1
The nature of assay [4]: Anticancer activity against human 1205 Lu cells assessed as inhibition of cell growth after 48 hrs by MTT assay. The gist of the method:
as §1

Assay [5] in a line: Anticancer activity against human BxPC3 cells assessed as inhibition of cell growth after 24 hrs by MTT assay. To be noted: BXPC-3, 24 h. The gist of the method: as §1
Assay [6] can be described thus: Anticancer activity against human DU145 cells assessed as inhibition of cell growth after 24 hrs by MTT assay. The note with it: DU-145, 24 h. The gist of the method:
as §1

The nature of assay [7]: Anticancer activity against human BxPC3 cells assessed as inhibition of cell growth after 48 hrs by MTT assay. The note with it: BXPC-3, 48 h. The gist of the method:
as §1

A short description of assay [8]: Anticancer activity against human PANC1 cells assessed as inhibition of cell growth after 48 hrs by MTT assay. To be noted: PANC-1, 48 h. The gist of the method:
as §1

The nature of assay [9]: Anticancer activity against human HCT116 cells assessed as inhibition of cell growth after 48 hrs by MTT assay. To be noted: HCT-116, 48 h. Put shortly: as §1
Assay [10] has as its system HT-29. As to the kind of experiment: Anticancer activity against human HT-29 cells assessed as inhibition of cell growth after 72 hrs by MTT assay. To be noted: HT-29, 72 h. Put shortly: as §1
Assay [11] deals with RKO. Description: Anticancer activity against human RKO cells assessed as inhibition of cell growth after 24 hrs by MTT assay. The gist of the method:
as §1

Assay [12] can be described thus: Anticancer activity against human PANC1 cells assessed as inhibition of cell growth after 72 hrs by MTT assay. To be noted: PANC-1, 72 h. The gist of the method: as §1
Assay [13] relates to HT-29. As to the kind of experiment: Anticancer activity against human HT-29 cells assessed as inhibition of cell growth after 48 hrs by MTT assay. The note with it: HT-29, 48 h. The gist of the method:
as §1

Assay [14] has as its system RKO. As to the kind of experiment: Anticancer activity against human RKO cells assessed as inhibition of cell growth after 48 hrs by MTT assay. The gist of the method: as §1
A short description of assay [15]: Anticancer activity against human HCT116 cells assessed as inhibition of cell growth after 24 hrs by MTT assay. The note with it: HCT-116, 24 h. The gist of the method:
as §1

A short description of assay [16]: Anticancer activity against human DU145 cells assessed as inhibition of cell growth after 48 hrs by MTT assay. The note with it: DU-145, 48 h. Put shortly: as §1
Assay [17] has as its system A549. As to the kind of experiment: Anticancer activity against human A549 cells assessed as inhibition of cell growth after 24 hrs by MTT assay. To be noted: A549, 24 h. Put shortly:
as §1

Assay [18] is described as follows: Anticancer activity against human DU145 cells assessed as inhibition of cell growth after 72 hrs by MTT assay. To be noted: DU-145, 72 h. The gist of the method:
as §1

The test system of assay [19] is A549. As to the kind of experiment: Anticancer activity against human A549 cells assessed as inhibition of cell growth after 48 hrs by MTT assay. The note with it: A549, 48 h. Put shortly:
as §1

In assay [20] the test system is RKO. Description: Anticancer activity against human RKO cells assessed as inhibition of cell growth after 72 hrs by MTT assay. Put shortly:
as §1

Assay [21] in a line: Anticancer activity against human 1205 Lu cells assessed as inhibition of cell growth after 72 hrs by MTT assay. Put shortly:
as §1

Assay [22] can be described thus: Anticancer activity against human PANC1 cells assessed as inhibition of cell growth after 24 hrs by MTT assay. The note with it: PANC-1, 24 h. Put shortly:
as §1

Assay [23] concerns HT-29. Description: Anticancer activity against human HT-29 cells assessed as inhibition of cell growth after 24 hrs by MTT assay. To be noted: HT-29, 24 h. Put shortly:
as §1

A short description of assay [24]: Anticancer activity against human BxPC3 cells assessed as inhibition of cell growth after 72 hrs by MTT assay. The note with it: BXPC-3, 72 h. Put shortly: as §1

On to `N=C(N)SCc1ccc2c(c1)C(=O)c1ccccc1C2=O`, for which the IC50 came to 10.3 µM in assay [1]; 9.4 µM in [2]; 7.6 µM in assay [3]; 8.5 µM in assay [4]; 4.1 µM in assay [5]; 29.8 µM in [6]. Also, the IC50 in assay [7] amounted to 9 µM; in assay [8] it was 7.4 µM; in assay [9], 10.7 µM; in [10], 7.4 µM; in [11] it was 28.9 µM; in assay [12] it was 6.8 µM. Moreover, the IC50 in [13] was found to be 8.1 µM; in assay [14], 20.4 µM; in assay [15] it was 20.2 µM; in [16] it was 22.9 µM; in assay [17], 9.7 µM; in assay [18] it was 31.2 µM. Besides, the IC50 in assay [19] was determined as 8.7 µM; in assay [20], 21 µM; in assay [21], 6.3 µM; in assay [22], 7.6 µM; in assay [23], 17 µM; in [24], 7.9 µM.

Take `N=C(N)[Se]Cc1ccc2ccccc2n1`: the concentration for half-maximal inhibition (IC50) is 10.6 µM in assay [1]; 14.4 µM in assay [2]; 8.1 µM in assay [3]; 9.9 µM in assay [4]; 36.6 µM in assay [5]; 19.6 µM in [6]. For the same compound, the half-inhibitory concentration (IC50) in assay [7] was 17 µM; in [8], 15.9 µM; in assay [9], 19.6 µM; in [12] it was 9.6 µM; in [15] it was 29.7 µM; in assay [16], 11.6 µM. Further, the IC50 in assay [17] amounted to 39.6 µM; in assay [18] it was 7.3 µM; in assay [19], 15.1 µM; in [21], 7.1 µM; in assay [22] it was 18 µM; in assay [24] it was 7.8 µM.

Take `N=C(N)[Se]Cc1ccc(-n2cccc2)cc1`: the IC50 in assay [1] is more than 50 µM; in assay [2] it was more than 50 µM; in assay [3] it was 12.8 µM; in assay [4], more than 50 µM; in assay [5] it was more than 50 µM; in assay [6], more than 50 µM. The IC50 in assay [7] was 14.7 µM; in assay [8], more than 50 µM; in assay [9], more than 50 µM; in [12] it was more than 50 µM; in assay [15], more than 50 µM; in assay [16], more than 50 µM. Moreover, the IC50 in [17] was 25.3 µM; in [18], more than 50 µM; in assay [19], 16.3 µM; in assay [21], more than 50 µM; in [22], more than 50 µM; in [24], 8.3 µM.

For the compound `O=c1[nH]cc(F)c(=O)[nH]1` [FLUOROURACIL], the IC50 in [1] was 27.8 µM; in assay [9], more than 50 µM; in [10], 6.3 µM; in [11] it was more than 50 µM; in assay [13] it was 25 µM; in assay [14], 41.1 µM. In addition, the results for the half-inhibitory concentration (IC50) in assay [15], in assay [20] and in [23] were more than 50 µM, 6.8 µM and more than 50 µM, respectively.

With `N=C(N)SCN1C(=O)c2ccccc2C1=O`, the IC50 in assay [1], in assay [2], in assay [3], in assay [4], in [5] and in assay [6] was more than 50 µM each time. The IC50 in assay [7], in [8], in assay [9], in [12], in assay [15] and in [16] was more than 50 µM each time. Further, the IC50 in assay [17], in assay [18], in assay [19], in assay [21], in assay [22] and in [24] was more than 50 µM in each case.
